In test [1] the test system is Mus musculus. The test is described as follows: Percent median survival time of mice injected with B16 melanoma, at a intraperitoneal compound dose of 20-40 mg/kg.
For test [2], the species on record is Mus musculus. The test is described as follows: Long-term survivors among 14 mice infected with B16 melanoma, scored on day 90 at optimal dose on days 1-9.
The test system of another test is L1210. The test is described as follows: Inhibition of murine L1210 leukemia cell proliferation measured by the MTT assay. In kind it is functional, cell-based. Conditions: Mus musculus. An outline of the steps:
(§1)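 Murine L1210 leukemia and B16 melanoma cells were grown in RPMI 1640 with 10% fetal calf serum, 2 mM L-glutamine, penicillin/streptomycin and 10 mM HEPES (pH 7.4). Cells were exposed to nine serial drug dilutions in triplicate for about four doubling times (L1210 48 h, B16 96 h), then read by microculture tetrazolium (MTT) assay. IC50 is the concentration halving optical density versus untreated controls, averaged over ≥2 independent experiments.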

Test [3] relates to Mus musculus. The test is described as follows: Percent median survival time of mice injected with P388 leukemia, at a intravenous compound dose of 320 mg/kg.
In test [4] the test system is Mus musculus. The test is described as follows: Long-term survivors among 14 mice infected with P388 leukemia, scored on day 60 at 320 mg/kg dose on day 1. Format: functional. An outline of the steps:
(§2)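 B6D2F1 mice in groups of 6–7 were inoculated ip on day 0 with 10^6 P388 cells. Dihydrochloride salts were dissolved in water and given iv on day 1 or on days 1, 5 and 9. Doses ranged from a low nontoxic dose to a toxic one. Long-term survivors were counted at day 60.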

Test [5] relates to Mus musculus. The test is described as follows: Percent median survival time of mice injected with P388 leukemia, at a subcutaneous compound dose of 160 mg/kg. Format: functional.
A further test deals with B16. The test is described as follows: Inhibition of murine B16 melanoma cell proliferation measured by the MTT assay. Format: functional, cell-based. The following applies: Mus musculus. In a few lines:
as §1

Test [6] has as its system Mus musculus. The test is described as follows: Long-term survivors among 6 mice infected with P388 leukemia, scored on day 60 at 320 mg/kg dose. In kind it is functional. An outline of the steps:
as §2

The test system of test [7] is Mus musculus. The test is described as follows: Percent median survival time of mice intraperitoneally injected with P388 leukemia was determined from tested at 320 mg/kg at day1 dose to that of control. Format: functional. Conditions: route intraperitoneal. An outline of the steps: (§3)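 P388 leukemia in B6D2F1 mice (groups of 6–7), 10^6 cells inoculated ip on day 0. Dihydrochloride salts were dissolved in water and given iv on day 1 or on days 1, 5, 9. Three doses were tested, then five if active. %T/C = median survival treated/control × 100, reported at the optimal dose (no toxic death, weight loss <20%), from one or two representative experiments.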

For test [8], the system named is Mus musculus. The test is described as follows: Long-term survivors among 7 mice infected with B16 melanoma, scored on day 90 at 80 mg/kg dose.
The subject of test [9] is Mus musculus. The test is described as follows: Percent median survival time of mice injected with B16 melanoma, at a intraperitoneal compound dose of 80 mg/kg.
Test [10] deals with Mus musculus. The test is described as follows: Long-term survivors among 6 mice infected with P388 leukemia, scored on day 60 at 160 mg/kg dose. In kind it is functional. An outline of the steps:
as §2

For test [11], the system named is Mus musculus. The test is described as follows: Percent median survival time of mice intraperitoneally injected with P388 leukemia was determined from tested at 160 mg/kg at day1,5,9 dose to that of control. In kind it is functional. The following applies: route intraperitoneal. In a few lines:
as §3

For test [12], the system named is Mus musculus. The test is described as follows: Long-term survivors among 6 mice infected with P388 leukemia, scored on day 60 at 5 mg/kg dose on day 1. Format: functional. An outline of the steps:
as §2

In test [13] the test system is Mus musculus. The test is described as follows: Percent median survival time of mice injected with B16 melanoma, at a intraperitoneal compound dose of 20 mg/kg.
The test system of test [14] is Mus musculus. The test is described as follows: Percent median survival time of mice injected with P388 leukemia, at a subcutaneous compound dose of 5 mg/kg on day 1, 5, 9. Format: functional.
The subject of test [15] is Mus musculus. The test is described as follows: Percent median survival time of mice injected with P388 leukemia, at a subcutaneous compound dose of 5 mg/kg on day 1. In kind it is functional.
The subject of test [16] is Mus musculus. The test is described as follows: Long-term survivors among 6 mice infected with B16 melanoma, scored on day 90 at 102 mg/kg dose on day 1. Format: functional.
Test [17] concerns Mus musculus. The test is described as follows: Percent median survival time of mice injected with P388 leukemia, at a intravenous compound dose of 40 mg/kg.
The test system of test [18] is Mus musculus. The test is described as follows: Long-term survivors among 7 mice infected with B16 melanoma, scored on day 90 at 40 mg/kg dose on day 1. Format: functional.
Test [19] relates to Mus musculus. The test is described as follows: Percent median survival time of mice injected with B16 melanoma, at a intraperitoneal compound dose of 1.25 mg/kg.
Test [20] relates to Mus musculus. The test is described as follows: Long-term survivors among 7 mice infected with P388 leukemia, scored on day 60 at 40 mg/kg dose on day 1. In kind it is functional. In a few lines: (§4)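 B6D2F1 mice in groups of 6–7 received 10^6 P388 cells ip on day 0. Dihydrochloride salts dissolved in water were injected iv on day 1 or on days 1, 5 and 9, at three doses and then five. Read-outs were % T/C (median survival treated/control × 100) and long-term survivors on day 60, both at the optimal dose (no toxic death, weight loss <20%).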

The test system of test [21] is Mus musculus. The test is described as follows: Percent median survival time of mice injected with P388 leukemia, at a subcutaneous compound dose of 20 mg/kg. In kind it is functional.
For test [22], the system named is Mus musculus. The test is described as follows: Percent median survival time of mice injected with P388 leukemia, at a subcutaneous compound dose of 240 mg/kg. In kind it is functional.
The subject of test [23] is Mus musculus. The test is described as follows: Long-term survivors among 7 mice infected with B16 melanoma, scored on day 90 at 240 mg/kg dose on day 1. In kind it is functional.
Test [24] has as its system Mus musculus. The test is described as follows: Long-term survivors among 7 mice infected with P388 leukemia, scored on day 60 at 240 mg/kg dose on day 1. Format: functional. In a few lines:
as §4

In test [25] the test system is Mus musculus. The test is described as follows: Long-term survivors among 10 mice infected with P388 leukemia, scored on day 60 at 20 mg/kg dose. In kind it is functional.
Test [26] concerns Mus musculus. The test is described as follows: Percent median survival time of mice injected with P388 leukemia, at a subcutaneous compound dose of 10 mg/kg. In kind it is functional.
In test [27] the test system is Mus musculus. The test is described as follows: Long-term survivors among 10 mice infected with P388 leukemia, scored on day 60 at 10 mg/kg dose. In kind it is functional.
In test [28] the test system is Mus musculus. The test is described as follows: Percent median survival time of mice injected with B16 melanoma, at a intraperitoneal compound dose of 2.5 mg/kg.

On to `Cc1c2ccnc(C(=O)NCCN(C)C)c2cc2c3cc(OC(=O)CC(C)(C)CC(=O)O)ccc3n(C)c12`, for which the T/C is greater than 466% in the test with Mus musculus [1], greater than 600% in the test on Mus musculus [3] and 404% in the test with Mus musculus [5]. Further, the LTS in the test listed under Mus musculus [2] was found to be 5; with Mus musculus [4], 4. Also, the IC50 in the test on L1210 amounted to 2.7 nM; in the test with B16 it was 3.7 nM.

Turning to `Cc1c2ccnc(C(=O)NCCN(C)C)c2cc2c3cc(OP(=O)(O)OCc4ccccc4)ccc3n(C)c12`, the LTS in the test with Mus musculus [6], in the test with Mus musculus [8] and with Mus musculus [10] was 0 each time. Moreover, the T/C was 142% in the test with Mus musculus [7], 144% in the test with Mus musculus [9] and 111% with Mus musculus [11]. Besides, the IC50 with L1210 was found to be 4000 nM; in the test on B16, 511 nM.

Take `Cc1c2ccnc(C(=O)NCCN(C)C)c2cc2c3cc(OC(=O)N4CCN(C(c5ccccc5)c5ccccc5)CC4)ccc3n(C)c12`: the LTS in the test on Mus musculus [12] and with Mus musculus [16] was 0 each time. Moreover, the 50% inhibitory concentration (IC50) with L1210 was determined as 164 nM; in the test on B16, 590 nM. The T/C is 102% with Mus musculus [13], 94% in the test with Mus musculus [14] and 102% with Mus musculus [15].

For `Cc1c(OC(=O)CCCCC(=O)O)ccc2c1c1cc3c(C(=O)NCCN(C)C)nccc3c(C)c1n2C`, the IC50 came to 24.7 nM with L1210 and 6.4 nM in the test with B16. The T/C in the test on Mus musculus [17] is recorded as 300%; with Mus musculus [19], 127%; in the test with Mus musculus [21], greater than 600%. The LTS with Mus musculus [18] and with Mus musculus [20] was 0 throughout.

For `Cc1c2ccnc(C(=O)NCCN(C)C)c2cc2c3cc(OC(=O)NCCCC(=O)O)ccc3n(C)c12`, the T/C in the test on Mus musculus [22] is reported as 111%; with Mus musculus [9], 139%; with Mus musculus [5], 109%. Also, the 50% inhibitory concentration (IC50) in the test with L1210 was determined as 522 nM; in the test on B16 it was 45.7 nM. In addition, the LTS in the test on Mus musculus [23] and with Mus musculus [24] was 0 in each case.

Take `COc1cccc2c1C(=O)c1c(O)c3c(c(O)c1C2=O)C[C@@](O)(C(=O)CO)C[C@@H]3O[C@H]1C[C@H](N)[C@H](O)[C@H](C)O1` [DOXORUBICIN]: the values for the half-inhibitory concentration (IC50) with L1210 and in the test on B16 were 34.3 nM and 7.6 nM, respectively. The LTS stood at 2 in the test with Mus musculus [25] and 4 in the test with Mus musculus [27]. The values for the T/C with Mus musculus [26], with Mus musculus [28] and with Mus musculus [21] were 332%, 456% and 258%, respectively.
